From the RNAGym collection of RNA variant scans (doi:10.1126/science.aae0568)
Variants at the floor of the assay were thinned out.

B1: tRNA (parent)
chain: GUUCCGUUGGCGUAAUGGUAACGCGUCUCCCUCCUAAGGAGAAGACUGCGGGUUCGAGUCCCGUACGGAACG

Variants of: B1
Assay: yeast fitness relative to wild type (ratio to wild type); higher = fitter; tRNA-Arg(CCU), competitive growth, 37 C, YPD
Summary of the method: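 Variants of the tRNA-Arg(CCU) gene were chemically synthesised with a 3% per-site mutation rate across 69 sites and placed at the native genomic locus in Saccharomyces cerevisiae. Six parallel replicates of the pooled strains were competed in YPD at 37°C for 24 hours, and gene amplicons from the start and end populations were read by 100-nucleotide paired-end sequencing. Darwinian fitness relative to wild type was derived from changes in genotype frequencies. Genotypes required ≥ 100 starting reads, and estimates < 0.5 were set to 0.5.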

Variant	yeast fitness
A20U C33A	0.653
A20U C33A C66A	≤ 0.5
A20U C33U	0.675
A20U C34A C66A	≤ 0.5
A20U C34U A42U	≤ 0.5
A20U C46A	0.858
A20U C55G G58C	≤ 0.5
A20U C60A	0.609
A20U C60G C61U	≤ 0.5
A20U C60U A69U	0.672
A20U C61U	0.836
A20U C62U A65C	0.682
A20U G23A C31U G39A	≤ 0.5
A20U G23A G63A A70U	≤ 0.5
A20U G23C U35G	0.643
A20U G25C A65U A69C	0.587
A20U G38C A65G	≤ 0.5
A20U G39A A45C A57C G68C	≤ 0.5
A20U G44C A45G	0.596
A20U G44U A57U G58A C66G	0.518
A20U G51A C61G	≤ 0.5
A20U G63A	0.932
A20U G68A	0.843
A20U G68C	0.86

Variant	yeast fitness
A20U U26A	0.754
A20U U26C C33A C62A A69U	≤ 0.5
A20U U26C C62G	≤ 0.5
A20U U26C U47C	0.534
A20U U28C G44A C46U G48A C49U C60G C62A C66G	≤ 0.5
A20U U32A A65C	≤ 0.5
A20U U32C C55U	0.55
A20U U35C	0.949
A20U U35C A36G C55G	0.578
A20U U47C	0.935
A20U U47G G52C	≤ 0.5
A20U U54C	0.758
A20U U59A	0.847
A20U U59G	0.728
A21C A36U	0.54
A21C A36U A37G A42C U64A	≤ 0.5
A21C A36U G48A	≤ 0.5
A21C A40C	0.734
A21C A40U A45G A65C	0.547
A21C A40U C55G C66G	≤ 0.5
A21C A42G	0.751
A21C A42U A45U	0.646
A21C A43G G48C	≤ 0.5
A21C A43U G50A G52U A69C	0.554

Variant	yeast fitness
A21C A45G	0.918
A21C A45U G48C C62U	≤ 0.5
A21C A57U C66U	≤ 0.5
A21C A65C G67U	≤ 0.5
A21C A69C	0.809
A21C C22A U26C U35C	≤ 0.5
A21C C22G A69C	≤ 0.5
A21C C22G G38C A57C	0.524
A21C C22G G38C C49U A57C	≤ 0.5
A21C C22U G38C A40C C62A	0.559
A21C C24A C33A G48C	0.579
A21C C24A U32A	≤ 0.5
A21C C24U U26A G38C C46G C62U A65C	≤ 0.5
A21C C24U U32A C62G	0.539
A21C C27A	0.545
A21C C27G C29A A65C	≤ 0.5
A21C C27U A57G C62U	0.507
A21C C27U C49U G58C C61A A65U A69U	≤ 0.5
A21C C29G	0.622
A21C C29G C33A A42C C62A	0.52
A21C C29G G68C	0.557
A21C C30A A42C G48C C49U U54C	0.598
A21C C30G	0.6
A21C C30G A65G	≤ 0.5

Variant	yeast fitness
A21C C30G A69C	0.542
A21C C33G C34G U54A	≤ 0.5
A21C C33U C55A	0.533
A21C C33U C61A A70C	0.578
A21C C34G G48C	≤ 0.5
A21C C34U	0.536
A21C C34U A36U G38C C49U	≤ 0.5
A21C C34U A65G	0.532
A21C C34U U64A	≤ 0.5
A21C C46G C49G G56A	0.528
A21C C60G C62G A70C	≤ 0.5
A21C C61U A70U	0.623
A21C C62U C66A	≤ 0.5
A21C C66A	0.527
A21C G23C G52C	≤ 0.5
A21C G25C	0.896
A21C G25C U26G G50U G56A U59A A70C	0.541
A21C G25C U26G U59A G63C G68U	≤ 0.5
A21C G38A G58C	0.503
A21C G39A A65C	≤ 0.5
A21C G41A G48C G51C G52C	≤ 0.5
A21C G63C	0.779
A21C G67A	0.8
A21C U26A C27G	0.581

Variant	yeast fitness
A21C U26G	0.642
A21C U28A G68A	≤ 0.5
A21C U28C	0.852
A21C U32C A40G G68A	≤ 0.5
A21C U32C C60G	≤ 0.5
A21C U35C	0.856
A21C U47A C60U G67C	≤ 0.5
A21C U53G	0.567
A21C U64A	0.799
A21G A36C	0.557
A21G A36G A42U	0.75
A21G A36G G38C G50A	≤ 0.5
A21G A37C A57C G58A	≤ 0.5
A21G A37G	0.692
A21G A37G C60G	≤ 0.5
A21G A40G C49G U59G G67C	≤ 0.5
A21G A40G C55A	0.535
A21G A42U G67A	0.54
A21G A43U C49U U53C C61G	≤ 0.5
A21G A43U G58C C60A C66U	≤ 0.5
A21G A45C C49U C55U	0.531
A21G A45C C62U G68C A69G	≤ 0.5
A21G A45C U59C A69G	0.539
A21G A69U	1.07

Variant	yeast fitness
A21G A70G	0.992
A21G C22A G50C	≤ 0.5
A21G C22A G63C G67A	≤ 0.5
A21G C24G A37U C66U	≤ 0.5
A21G C27A	0.757
A21G C27G	0.562
A21G C27G A42U	≤ 0.5
A21G C27G C33G	≤ 0.5
A21G C27G C60G A70C	≤ 0.5
A21G C27U	1.03
A21G C27U A69U	0.772
A21G C27U C30G U32G C46G G48A C60A	0.561
A21G C29U	0.944
A21G C29U A36U A43U C62A	0.559
A21G C29U A37U G63C	≤ 0.5
A21G C29U G38C	0.814
A21G C30A U32G G67A A69C	≤ 0.5
A21G C30G A36G C46G A57U	0.551
A21G C30U G67A	0.633
A21G C30U U53A A57U A65U	≤ 0.5
A21G C31A	0.962
A21G C31G A65C	0.674
A21G C31G C33G	≤ 0.5
A21G C31G C66A	0.505

Variant	yeast fitness
A21G C31U C49U	0.97
A21G C33G C34G	0.547
A21G C33G G38A A69C	≤ 0.5
A21G C33U C49A	0.502
A21G C34G A40G	0.572
A21G C34G G56A C66G	≤ 0.5
A21G C46A	1.01
A21G C46U	0.97
A21G C46U C66U	0.742
A21G C46U G56C A69U	≤ 0.5
A21G C49G U59C	0.583
A21G C49U	0.994
A21G C49U U59G	0.619
A21G C55A	0.641
A21G C55G	0.671
A21G C55U C66U	≤ 0.5
A21G C61A G67A	0.532
A21G C61G C62U	≤ 0.5
A21G C62U	0.924
A21G C66U	0.858
A21G G23A A40C G52A	≤ 0.5
A21G G23A A45C G52A	0.517
A21G G23A C27U C66U	0.533
